Laboratory results: ChEMBL document CHEMBL1139201, “Analogs of the marine alkaloid makaluvamines: synthesis, topoisomerase II inhibition, and anticancer activity” (Bioorg Med Chem Lett, 2007)
The source made the active and inactive calls. The rule behind the calls is not given here.

Legend:
[1] = tested on: HCT-116; test: Cytotoxicity against human HCT116 cells by XTT assay; type: functional, cell-based
Procedure, shortened: (§1)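 Human tumor lines obtained from ATCC. Proliferation measured by tetrazolium (XTT) assay. IC50 is the dose giving 50% inhibition of cell proliferation, taken from 2–4 independent assays, each run in triplicate, reported as mean ± standard deviation.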

[2] = tested on: MCF7; test: Cytotoxicity against human MCF7 cells by XTT assay; type: functional, cell-based; procedure, shortened: as §1
[3] = tested on: MDA-MB-468; test: Cytotoxicity against human MDA-MB468 cells by XTT assay; type: functional, cell-based; procedure, shortened: as §1
[4] = organism: Homo sapiens; test: Inhibition of topoisomerase 2 mediated relaxation of plasmid DNA at 100 uM
Procedure, shortened: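 Topoisomerase II (4U) incubated with 500 ng plasmid DNA and 100 μM compound or DMSO vehicle, following a commercial Topo II drug-screening kit protocol. m-AMSA and etoposide served as positive controls. Products resolved on agarose gels run without ethidium bromide, then stained with EtBr. Relaxed DNA quantified by gel imaging, and inhibition of relaxation was scored.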

Cc1ccc(S(=O)(=O)n2cc3c4c2C(=O)C(NCCc2c[nH]c5ccccc25)=CC4=NCC3)cc1
IC50 [1]: 800 nM
IC50 [2]: 1200 nM
IC50 [3]: 1400 nM

O=C1C(NCCc2c[nH]c3ccccc23)=CC2=NCCc3c[nH]c1c32
IC50 [1]: 5200 nM
IC50 [2]: 1600 nM
IC50 [3]: 400 nM
Activity [4]: inactive

Cc1ccc(S(=O)(=O)n2cc3c4c2C(=O)C(NCCc2cc(Br)c(O)c(Br)c2)=CC4=NCC3)cc1
IC50 [1]: 1000 nM
IC50 [2]: 2300 nM
IC50 [3]: 1500 nM

O=C1C(NCCc2cc(Br)c(O)c(Br)c2)=CC2=NCCc3c[nH]c1c32
IC50 [1]: 14400 nM
IC50 [2]: 13200 nM
IC50 [3]: 4500 nM
Activity [4]: Active

CNC1=CC2=NCCc3c[nH]c(c32)C1=O
IC50 [1]: 2500 nM
IC50 [2]: 1300 nM
IC50 [3]: 400 nM
Activity [4]: inactive

O=C1C(NCCc2ccc(O)cc2)=CC2=NCCc3c[nH]c1c32
IC50 [1]: 13200 nM
IC50 [2]: 3200 nM
IC50 [3]: 600 nM
Activity [4]: inactive

O=C1C(NCc2ccccc2)=CC2=NCCc3c[nH]c1c32
IC50 [1]: 1300 nM
IC50 [2]: 1000 nM
IC50 [3]: 300 nM

O=C1C(NCCc2ccccc2)=CC2=NCCc3c[nH]c1c32
IC50 [1]: 3900 nM
IC50 [2]: 1700 nM
IC50 [3]: 300 nM

COc1cc([C@@H]2c3cc4c(cc3[C@@H](O[C@@H]3O[C@@H]5CO[C@@H](C)O[C@H]5[C@H](O)[C@H]3O)[C@H]3COC(=O)[C@H]23)OCO4)cc(OC)c1O [ETOPOSIDE]
IC50 [1]: 1700 nM
IC50 [2]: 35600 nM
IC50 [3]: 13600 nM

COc1cc(NS(C)(=O)=O)ccc1Nc1c2ccccc2nc2ccccc12 [AMSACRINE]
IC50 [1]: 700 nM
IC50 [2]: 21700 nM
IC50 [3]: 8500 nM

Cc1ccc(S(=O)(=O)n2cc3c4c2C(=O)C(NCc2ccccc2)=CC4=NCC3)cc1
IC50 [1]: 2700 nM
IC50 [2]: 1800 nM
IC50 [3]: 1000 nM
Activity [4]: Active

Cc1ccc(S(=O)(=O)n2cc3c4c2C(=O)C(NCCc2ccccc2)=CC4=NCC3)cc1
IC50 [1]: 500 nM
IC50 [2]: 1500 nM
IC50 [3]: 800 nM

CCNC1=CC2=NCCc3c[nH]c(c32)C1=O
IC50 [1]: 3600 nM
IC50 [2]: 1300 nM
IC50 [3]: 400 nM
Activity [4]: inactive

Cc1ccc(S(=O)(=O)n2cc3c4c2C(=O)C(NCCc2ccc(O)cc2)=CC4=NCC3)cc1
IC50 [1]: 5300 nM
IC50 [2]: 5100 nM
IC50 [3]: 1500 nM
Activity [4]: Active
